Assay results from ChEMBL document CHEMBL5058577, “EUbOPEN Chemogenomics Library 2 (Multiplex)” (2022).

Tested on: Fibroblast
Assay: Multiplex assay against human fibroblast
Assay type: toxicity, cell-based
How it was run: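 Live cells carried four stains from seeding: Hoechst33342, BioTracker Green Microtubule Cytoskeleton Dye, MitoTracker Red and Annexin V Alexa Fluor 680. They were imaged on a CQ1 microscope at 37°C and 5% CO2 after compound addition. Using CellPathfinder machine-learning gating, cells were split into Hoechst high-intensity objects or normal cells, normal cells into healthy, pyknosed or fragmented nuclei, and pyknosed cells into mitotic or apoptotic; tubulin, mitochondrial-mass and membrane-permeability phenotypes are per cents of healthy-nucleus cells.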

[1] = 12 h, 1 µM, compound concentration 1 uM, replicate 1
[2] = 12 h, 1 µM, compound concentration 1 uM, replicate 2
[3] = 12 h, 10 µM, compound concentration 10 uM, replicate 1
[4] = 12 h, 10 µM, compound concentration 10 uM, replicate 2
[5] = 24 h, 1 µM, compound concentration 1 uM, replicate 1
[6] = 24 h, 1 µM, compound concentration 1 uM, replicate 2
[7] = 24 h, 10 µM, compound concentration 10 uM, replicate 1
[8] = 24 h, 10 µM, compound concentration 10 uM, replicate 2
[9] = 48 h, 1 µM, compound concentration 1 uM, replicate 1
[10] = 48 h, 1 µM, compound concentration 1 uM, replicate 2
[11] = 48 h, 10 µM, compound concentration 10 uM, replicate 1
[12] = 48 h, 10 µM, compound concentration 10 uM, replicate 2

CN(C)c1ccnc2sc3c(=O)n(N4CCCCCC4)cnc3c12
Population Apoptotic (%) [1]: 42% | Population Fragmented Nuclei (%) [1]: 17% | Population Healthy Nuclei (%) [1]: 64% | Population Hoechst High Intensity Objects (%) [1]: 3% | Population Membrane Permeable-Phenotype (%) [1]: 1% | Population Mitochondria Different-Phenotype (%) [1]: 3% | Population Mitotic Cells (%) [1]: 57% | Population Normal (%) [1]: 96% | Population Pyknosed Nuclei (%) [1]: 18% | Population Tubulin-Different-Phenotype (%) [1]: 29% | Total Cell Count [1]: 144 | Population Apoptotic (%) [2]: 30% | Population Fragmented Nuclei (%) [2]: 28% | Population Healthy Nuclei (%) [2]: 51% | Population Hoechst High Intensity Objects (%) [2]: 6% | Population Membrane Permeable-Phenotype (%) [2]: 10% | Population Mitotic Cells (%) [2]: 70% | Population Normal (%) [2]: 93% | Population Pyknosed Nuclei (%) [2]: 19% | Population Tubulin-Different-Phenotype (%) [2]: 44% | Total Cell Count [2]: 162 | Population Apoptotic (%) [3]: 44% | Population Fragmented Nuclei (%) [3]: 14% | Population Healthy Nuclei (%) [3]: 58% | Population Hoechst High Intensity Objects (%) [3]: 5% | Population Membrane Permeable-Phenotype (%) [3]: 1% | Population Mitochondria Different-Phenotype (%) [3]: 14% | Population Mitotic Cells (%) [3]: 55% | Population Normal (%) [3]: 94% | Population Pyknosed Nuclei (%) [3]: 27% | Population Tubulin-Different-Phenotype (%) [3]: 75% | Total Cell Count [3]: 141 | Population Apoptotic (%) [4]: 49% | Population Fragmented Nuclei (%) [4]: 31% | Population Healthy Nuclei (%) [4]: 30% | Population Hoechst High Intensity Objects (%) [4]: 7% | Population Membrane Permeable-Phenotype (%) [4]: 12% | Population Mitotic Cells (%) [4]: 50% | Population Normal (%) [4]: 92% | Population Pyknosed Nuclei (%) [4]: 38% | Total Cell Count [4]: 145 | Population Apoptotic (%) [5]: 48% | Population Fragmented Nuclei (%) [5]: 11% | Population Healthy Nuclei (%) [5]: 67% | Population Hoechst High Intensity Objects (%) [5]: 3% | Population Membrane Permeable-Phenotype (%) [5]: 0% | Population Mitochondria Different-Phenotype (%) [5]: 3% | Population Mitotic Cells (%) [5]: 51% | Population Normal (%) [5]: 96% | Population Pyknosed Nuclei (%) [5]: 21% | Population Tubulin-Different-Phenotype (%) [5]: 27% | Total Cell Count [5]: 143 | Population Apoptotic (%) [6]: 50% | Population Fragmented Nuclei (%) [6]: 24% | Population Healthy Nuclei (%) [6]: 55% | Population Hoechst High Intensity Objects (%) [6]: 2% | Population Membrane Permeable-Phenotype (%) [6]: 10% | Population Mitochondria Different-Phenotype (%) [6]: 2% | Population Mitotic Cells (%) [6]: 50% | Population Normal (%) [6]: 97% | Population Pyknosed Nuclei (%) [6]: 19% | Population Tubulin-Different-Phenotype (%) [6]: 49% | Total Cell Count [6]: 146 | Population Apoptotic (%) [7]: 57% | Population Fragmented Nuclei (%) [7]: 13% | Population Healthy Nuclei (%) [7]: 58% | Population Hoechst High Intensity Objects (%) [7]: 5% | Population Membrane Permeable-Phenotype (%) [7]: 0% | Population Mitochondria Different-Phenotype (%) [7]: 18% | Population Mitotic Cells (%) [7]: 42% | Population Normal (%) [7]: 94% | Population Pyknosed Nuclei (%) [7]: 28% | Population Tubulin-Different-Phenotype (%) [7]: 63% | Total Cell Count [7]: 130 | Population Apoptotic (%) [8]: 30% | Population Fragmented Nuclei (%) [8]: 35% | Population Healthy Nuclei (%) [8]: 41% | Population Hoechst High Intensity Objects (%) [8]: 8% | Population Membrane Permeable-Phenotype (%) [8]: 22% | Population Mitochondria Different-Phenotype (%) [8]: 24% | Population Mitotic Cells (%) [8]: 69% | Population Normal (%) [8]: 91% | Population Pyknosed Nuclei (%) [8]: 22% | Population Tubulin-Different-Phenotype (%) [8]: 85% | Total Cell Count [8]: 128 | Population Apoptotic (%) [9]: 64% | Population Fragmented Nuclei (%) [9]: 19% | Population Healthy Nuclei (%) [9]: 70% | Population Hoechst High Intensity Objects (%) [9]: 2% | Population Membrane Permeable-Phenotype (%) [9]: 0% | Population Mitochondria Different-Phenotype (%) [9]: 0% | Population Mitotic Cells (%) [9]: 35% | Population Normal (%) [9]: 97% | Population Pyknosed Nuclei (%) [9]: 10% | Population Tubulin-Different-Phenotype (%) [9]: 30% | Total Cell Count [9]: 143 | Population Apoptotic (%) [10]: 36% | Population Fragmented Nuclei (%) [10]: 36% | Population Healthy Nuclei (%) [10]: 49% | Population Hoechst High Intensity Objects (%) [10]: 3% | Population Membrane Permeable-Phenotype (%) [10]: 6% | Population Mitochondria Different-Phenotype (%) [10]: 2% | Population Mitotic Cells (%) [10]: 63% | Population Normal (%) [10]: 96% | Population Pyknosed Nuclei (%) [10]: 14% | Population Tubulin-Different-Phenotype (%) [10]: 41% | Total Cell Count [10]: 157 | Population Apoptotic (%) [11]: 73% | Population Fragmented Nuclei (%) [11]: 22% | Population Healthy Nuclei (%) [11]: 47% | Population Hoechst High Intensity Objects (%) [11]: 8% | Population Membrane Permeable-Phenotype (%) [11]: 0% | Population Mitochondria Different-Phenotype (%) [11]: 25% | Population Mitotic Cells (%) [11]: 26% | Population Normal (%) [11]: 91% | Population Pyknosed Nuclei (%) [11]: 30% | Population Tubulin-Different-Phenotype (%) [11]: 76% | Total Cell Count [11]: 138 | Population Apoptotic (%) [12]: 50% | Population Fragmented Nuclei (%) [12]: 47% | Population Healthy Nuclei (%) [12]: 42% | Population Hoechst High Intensity Objects (%) [12]: 6% | Population Membrane Permeable-Phenotype (%) [12]: 19% | Population Mitochondria Different-Phenotype (%) [12]: 13% | Population Mitotic Cells (%) [12]: 50% | Population Normal (%) [12]: 93% | Population Pyknosed Nuclei (%) [12]: 9% | Population Tubulin-Different-Phenotype (%) [12]: 86% | Total Cell Count [12]: 131
